A selection: hits, their analogues and other compounds. The true share with any hit is near 9%.
mHtt clearance – compounds clearing mutant huntingtin protein; 0.42% of 47,000 active; inhibition, % at 1.5 µM; HeLa Exon1htt(103Q)mCFP, aggregate imaging; zero = plate's median compound well; AID 853;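 active = inhibition of aggregate fluorescence above about 70%, also judged a hit by eye on the cell image, limit read from the data, passing the limit was not always enough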;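 note: cells exposed to compound for three days before fixation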
AP complement – alternative pathway complement inhibition, orthogonal assay. Human serum alternative complement pathway, LPS-coated ELISA, C3 deposition; tested in compound mixtures. inhibition, % at 5 µM. 0.08% of 62,000 active. AID 1235;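 active = inhibition above 30% in each of the two pooled mixtures holding the compound, so the lower value exceeds 30%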;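 note: 0% = serum in Mg-EGTA without compound and 100% = EDTA serum blank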
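Medium: diluted human serum in Mg2+-EGTA GVB++. Assay system: human serum complement alternative pathway, C3 deposition onto LPS. Also added: Plate-bound LPS. Technique: Anti-C3 ELISA, OD 450 nm. Measure: percent inhibition. Incubation: 1 h at 37 °C. Dosing: 5 µM each compound, pools of ten, 50 µM per pool.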
D1 mod – allosterically modulates the human D1 dopamine receptor; P21728; HEK293 D1, CRE-luciferase, dopamine EC30 potentiation; actives deviate in either direction; B-score at 10 µM; 5.9% of 58,000 active;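 active = luminescence count or its row- and column-corrected plate score outside the 99.7% band of the plate's sample wells, on either side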
M1 ag – M1 muscarinic receptor agonism; AID 626; CHO-M1 cells, Fluo-4 calcium fluorescence, agonist mode; active compounds read high; 3% of 64,000 active; B-score at 10 µM;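 active = fluorescence rise, raw or as B-score row- and column-corrected plate score, outside the 99.7% band of its plate's samples, either direction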
M1 antagonist – blocks the rat M1 muscarinic receptor response to acetylcholine | CHO-M1 cells, Fluo-4 calcium, ACh EC80 antagonist mode; active compounds read low | B-score at 10 µM | 3.4% of 64,000 active | AID 628;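 active = calcium fluorescence response, raw or row-and-column corrected B-score, differing from the plate sample mean either way at a set confidence level, mostly lower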
Target sequence (P08482 whole entry, looked up): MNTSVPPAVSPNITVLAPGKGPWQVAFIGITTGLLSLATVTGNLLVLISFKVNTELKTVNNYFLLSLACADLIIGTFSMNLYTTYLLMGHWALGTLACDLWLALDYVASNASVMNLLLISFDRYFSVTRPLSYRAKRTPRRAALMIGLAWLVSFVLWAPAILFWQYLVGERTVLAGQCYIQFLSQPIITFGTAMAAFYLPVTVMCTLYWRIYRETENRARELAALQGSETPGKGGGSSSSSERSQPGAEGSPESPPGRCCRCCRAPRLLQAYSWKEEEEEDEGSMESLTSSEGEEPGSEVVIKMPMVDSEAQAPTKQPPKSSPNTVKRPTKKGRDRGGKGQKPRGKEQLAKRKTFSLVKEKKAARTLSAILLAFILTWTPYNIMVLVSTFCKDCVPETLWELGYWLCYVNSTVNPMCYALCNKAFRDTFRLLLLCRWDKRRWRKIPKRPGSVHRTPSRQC
D1 mod confirm – D1 receptor (human) allosteric modulation, confirmed | AID 642 | shares compounds with D1 mod | 88% of 2,200 active | HEK293 D1 CRE-luciferase, dopamine EC30 potentiation; active compounds read high | luminescence at 10 µM;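 active = luminescence in either of two replicates above the same-plate mean plus 3 SD of the low-dose dopamine control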
D1 ag no DA – secondary test of D1 modulators: activity without dopamine; shares compounds with D1 mod; HEK293 D1 CRE-luciferase, luminescence, no dopamine; active compounds read high; luminescence at 10 µM; 0.8% of 1,900 active; AID 646; in the data active = luminescence above about 3900
Isoprot counter – counter-screen for D1 modulators: isoproterenol response in HEK293 cells; shares compounds with D1 mod; HEK293 D1 CRE-luciferase, isoproterenol EC30 counter-screen; calls only at 10 µM; 63% of 2,200 active; AID 647;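 active = luminescence in either replicate above plate mean of wells with a partly effective reference agonist dose plus 3 SD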;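 note: isoproterenol raises cAMP through native beta-adrenoceptor Gs so signal bypasses D1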
An asterisk follows results filed as active.

Screening O=C(Cc1ccccc1)Nc1ccc(N2CCCC2)cc1 returned mHtt clearance -21.
`CCOc1ccc(OCC)c(NC(=O)CN2CCN(C(=O)c3ccco3)CC2)c1` gave mHtt clearance 18, AP complement -18, D1 mod 26*, M1 ag -0.17, M1 antagonist -0.0043, D1 mod confirm 4124, D1 ag no DA 1704 and Isoprot counter inactive.
`CCNc1nc(NC(C)C)nc(N(C#N)CCOc2ccc(Cl)cc2Cl)n1` gave mHtt clearance -82, AP complement 6, D1 mod 3.2*, M1 ag -0.66, M1 antagonist -0.45, D1 mod confirm 11108*, D1 ag no DA 1056 and Isoprot counter active.
For CSC1=NCCN1C(=O)Cc1cccs1 the results were mHtt clearance 4, AP complement 10, D1 mod 9.8*, M1 ag 0.15, M1 antagonist -0.9, D1 mod confirm 7652*, D1 ag no DA 1576 and Isoprot counter inactive.
For Cc1nn(-c2ccccn2)c(C)c1Oc1ccccc1O the results were mHtt clearance -35, AP complement 13, D1 mod 3.8*, M1 ag -0.0028, M1 antagonist -0.78, D1 mod confirm 4864, D1 ag no DA 1224 and Isoprot counter inactive.
For CC(CC(=O)NC1CCCC1)c1ccccc1 (centres undefined) the results were mHtt clearance -14.
Screening c1ccc(Nc2cc(-c3ccccc3)nc3ncnn23)cc1 returned AP complement 2, D1 mod 7.9*, M1 ag -0.32, M1 antagonist 0.026, D1 mod confirm 15552*, D1 ag no DA 1552 and Isoprot counter active.
For O=C(CCc1ccc(CCC(=O)c2cccs2)s1)c1cccs1 the results were AP complement 3, D1 mod 3.4*, M1 ag -0.26, M1 antagonist -0.96, D1 mod confirm 11800*, D1 ag no DA 1636 and Isoprot counter inactive.
COc1cccc(-c2csc(NC(C)=O)n2)c1 was read as AP complement 8, D1 mod -0.0081, M1 ag -0.18 and M1 antagonist -0.81.
Screening Cc1ccc(-c2cc(-c3ccc(C)o3)nc(N)c2C#N)cc1 returned mHtt clearance 5, AP complement 10, D1 mod 7.3*, M1 ag -1.7, M1 antagonist 0.48, D1 mod confirm 8668*, D1 ag no DA 1764 and Isoprot counter inactive.
Screening N#CC1=C(N)n2c(s/c(=C\c3ccco3)c2=O)=C(C#N)C1c1ccco1 (centres undefined) returned mHtt clearance 51, AP complement 3, D1 mod 12*, M1 ag 0.018, M1 antagonist 0.82, D1 mod confirm 14056*, D1 ag no DA 1704 and Isoprot counter inactive.
`C=CCNC(=O)C1CC(c2cccc(OC)c2)=NO1` (centres undefined) gave mHtt clearance 17, AP complement 17, D1 mod 4.4*, M1 ag 0.013, M1 antagonist -0.31, D1 mod confirm 7068*, D1 ag no DA 1696 and Isoprot counter inactive.
O=c1c2ccccc2nc(-c2ccco2)n1Cc1ccccc1 was read as mHtt clearance 56, AP complement 4, D1 mod 7.8*, M1 ag -0.2, M1 antagonist 0.36, D1 mod confirm 19492*, D1 ag no DA 1608 and Isoprot counter active.
`COc1ccccc1N1CCN(C(=O)c2cnn3cccnc23)CC1` gave mHtt clearance -1, AP complement 12, D1 mod 0.83, M1 ag 0.56 and M1 antagonist -0.63.
CCCCN1CN(S(=O)(=O)c2cccs2)c2nc3ccccc3nc21 was read as mHtt clearance 14, AP complement -4, D1 mod 8.4*, M1 ag 0.4, M1 antagonist 0.98, D1 mod confirm 13480*, D1 ag no DA 1328 and Isoprot counter active.
For CCCCCn1c(Sc2ncccn2)nc2c1c(=O)[nH]c(=O)n2C the results were mHtt clearance 40, D1 mod 20*, M1 ag 0.42, M1 antagonist 1.1, D1 mod confirm 25988*, D1 ag no DA 1676 and Isoprot counter active.
`COc1cccc(NC2=NCC(=O)N2Cc2cccs2)c1` gave mHtt clearance 0, AP complement 10, D1 mod 4.2*, M1 ag 0.69, M1 antagonist 0.041, D1 mod confirm 8816*, D1 ag no DA 1624 and Isoprot counter inactive.
CCCc1nc(SCC(=O)NCc2ccc3c(c2)OCO3)c2c(=O)n(C)c(=O)n(C)c2n1 was read as AP complement 0, D1 mod -0.36, M1 ag 0.56 and M1 antagonist 0.12.
For COC(=O)c1ccc(C2C(C(=O)Nc3ccc(C)cc3C)=C(C)Nc3ncnn32)cc1 (centres undefined) the results were AP complement 8, D1 mod -1.1, M1 ag -0.073 and M1 antagonist 0.28.
For CS(=O)(=O)c1sc2nc(-c3cccs3)cc(-c3ccccc3)c2c1N the results were mHtt clearance 9, AP complement -1, D1 mod 5.1*, M1 ag -1.3, M1 antagonist 0.96, D1 mod confirm 15760*, D1 ag no DA 1468 and Isoprot counter inactive.
Screening CCOCCn1c(SCc2ccc(F)cc2)nc2c1c(=O)[nH]c(=O)n2C returned AP complement 22, D1 mod -0.047, M1 ag 0.6 and M1 antagonist -0.29.
Screening CC(C)C(CO)NC(=O)CC(=O)NC(CO)C(C)C (centres undefined) returned mHtt clearance 9, AP complement 14, D1 mod 0.75, M1 ag 1.4 and M1 antagonist 0.39.
Cn1c(=O)c2c(-c3ccccc3)n(-c3ccccc3O)cc2n(C)c1=O was read as mHtt clearance -7, AP complement 5, D1 mod 2.4, M1 ag -1.3 and M1 antagonist 0.18.
Screening CC(/C=C/c1ccccc1)NC(N)=O (centres undefined) returned AP complement -3, D1 mod -0.54, M1 ag 0.074 and M1 antagonist 0.21.
For CCOC(=O)CNC(=O)CSc1ncnc2c1cnn2-c1ccc(Cl)cc1 the results were mHtt clearance -60, AP complement -5, D1 mod -0.76, M1 ag 0.016 and M1 antagonist -0.41.
`COCCN1CN(S(=O)(=O)c2ccccc2)c2nc3ccccc3nc21` gave mHtt clearance -30, AP complement 22, D1 mod 6.6*, M1 ag -1.1, M1 antagonist 1.3, D1 mod confirm 9164*, D1 ag no DA 1496 and Isoprot counter active.

High-throughput results from PubChem.
